In ChEMBL document CHEMBL4513216, “Probing the Open Global Health Chemical Diversity Library for Multistage-Active Starting Points for Next-Generation Antimalarials” (ACS Infect Dis, 2020):

Assay: Toxicity liver stage against HepG2, at 10uM
Type: cell-based
Design: test concentration 10 uM, cell line HepG2-A16-CD81EGFP
Conditions: human, HepG2-A16-CD81EGFP cells; read-out: INHIBITION
In short: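 Uninfected HepG2-A16-CD81EGFP cells, 3 × 10^3 per well, 1536-well, plated on prespotted compound at 10 μM final, parasite-free screening media added to match infected plates; puromycin 10 μM positive, DMSO 0.5% negative; run in parallel with 48 h PbLuc assay at 37 °C, 5% CO2; viability by CellTiter-Glo luminescence, normalized to controls.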

Compared with `CS(=O)(=O)N1Cc2nccn2CC(Cn2ncccc2=O)C1` (stereo unspecified), `Cc1nc(C)n(CC2CN(Cc3cccs3)Cc3nccn3C2)n1` (stereo unspecified) is lower in cytotoxicity at 10 µM: -2.04% for the first, -133% for the second.

First: CCn1cc(NC(=O)C2CCN(Cc3noc(C(C)C)n3)CC2)cn1
Second: CC(C)c1nc(CN2CCCC2Cn2cccn2)no1 (stereo unspecified)
The cytotoxicity at 10 µM of the first is higher: 0.89% for the first, -0.121% for the second.

Going from `Cc1cc(C2CCC2)nc(N2CC(n3cccn3)C2)n1` to `Cc1ccc(C2CCCN(C(=O)c3cnn(C)c3)C2)nc1` (stereo unspecified), the cytotoxicity at 10 µM falls from -3.59% to -25.8%.

First: COc1c(CNCc2nnc3n2CCCCC3)c(C)nn1C
Second: Cc1noc(CCCC(=O)NC(C)c2nnc3n2CCC3)n1 (stereo unspecified)
The cytotoxicity at 10 µM of the first is higher: 9.03% for the first, 0.259% for the second.

Compared with `CCCc1cncnc1N1CCCC2(CCC(=O)N(C3CCCC3)C2)C1` (stereo unspecified), `Cc1cnc(N2CCC3(CC2)CCN(c2cncnc2)C3=O)nc1` is lower in cytotoxicity at 10 µM: 0.887% for the first, -13% for the second.

Going from `Cc1nc(C2CCN(C(=O)c3ccc(Cl)s3)CC2)cc(=O)[nH]1` to `CC(=O)N1CCC(c2cccc(Oc3ccccc3)n2)CC1`, the cytotoxicity at 10 µM rises from -0.243% to -0.0757%.

Going from `CN(C)CCNC(=O)c1ccc2ccc(N(C)CC3CC3)n2c1` to `CN(C)C[C@@H]1CN(C(=O)Cc2ccc3ccccc3c2)C[C@@H]1CO`, the cytotoxicity at 10 µM falls from -2.69% to -8.4%.

Going from `Cc1cc(C)c(CNC(=O)NCC(c2ccccc2)N(C)C)c(=O)[nH]1` (stereo unspecified) to `Cc1ccccc1C(CNc1ncnc2c1CCNC2)N(C)C` (stereo unspecified), the cytotoxicity at 10 µM rises from -3.19% to 5.31%.

Compared with `Cc1ccc(-c2ncc(CN3CCN(C(=O)N(C)C)CC3)s2)o1`, `CC(O)CN1CCN(C(=O)c2cnn(-c3ccccc3F)c2)CC1` (stereo unspecified) is lower in cytotoxicity at 10 µM: -3.25% for the first, -6.81% for the second.

Compared with `CC(C)(C)OC(=O)N[C@@H]1C[C@@H](O)CN(C(=O)c2cccc(F)c2)C[C@H]1O`, `CN(C(=O)c1cccc(NCC(=O)O)c1)C(C1CC1)C1CC1` is higher in cytotoxicity at 10 µM: 0.187% for the first, 5.01% for the second.

First: COC(=O)C1(NCC(=O)Nc2cc(C)ccc2OC)CCCCC1
Second: Cc1nc2c(C)cccc2cc1C(=O)N1CCC2(CCN(C)CC2)C1
The cytotoxicity at 10 µM of the first is higher: 4.02% for the first, -4.39% for the second.

Going from `Cc1cc(C)n(CC2CN(CCC(=O)NC3CCCCC3)CCO2)n1` (stereo unspecified) to `Cc1ncsc1CCC(=O)NC1CCN(c2ccc(Cl)nn2)CC1`, the cytotoxicity at 10 µM rises from -2.95% to -2.5%.

Going from `CC(c1cccc(O)c1)N(C)S(=O)(=O)c1cccnc1` (stereo unspecified) to `CN(C)C(=O)c1cccc(CCNS(=O)(=O)c2ccccc2)c1`, the cytotoxicity at 10 µM falls from 9.46% to -4.12%.

Going from `Cc1nn(C)c2c(NCc3ccccn3)ncnc12` to `c1ccc(CN2CCCn3nnc(COc4ccccn4)c3C2)nc1`, the cytotoxicity at 10 µM rises from -5.2% to 8.43%.

Going from `CCc1cc(NCCCOC2CCCC2)ncn1` to `CN(C)CCCn1ccnc1C1CCCN(c2ncc(Cl)cc2F)C1` (stereo unspecified), the cytotoxicity at 10 µM falls from -1.41% to -7.43%.

Compared with `CCSc1ncc(Cl)c(C(=O)NC(CCSC)C(=O)O)n1` (stereo unspecified), `COC(=O)c1ccc2c(-c3ccnc(NCCO)n3)c[nH]c2c1` is lower in cytotoxicity at 10 µM: -8.91% for the first, -12.8% for the second.

First: CCc1nccn1-c1cccc(C2CCCN2)n1 (stereo unspecified)
Second: Cc1nc(COC[C@@H]2CC[C@H]3[C@H](CCN3c3ccccn3)O2)cs1
The cytotoxicity at 10 µM of the first is lower: -5.77% for the first, 4.06% for the second.

First: O=C(c1cn2ccsc2n1)N1CCOCC(O)(CN2CCCC2)C1 (stereo unspecified)
Second: CS(=O)(=O)NCC1CCCN(C(=O)c2ccco2)C1 (stereo unspecified)
The cytotoxicity at 10 µM of the first is higher: 4.6% for the first, -19.3% for the second.

Going from `COCCOCC1(CNCc2ccc(OC)cc2)C[C@@H](O)[C@@H](O)C1` (stereo partly specified) to `Cc1nc(C2CCCN2C(=O)COc2ccccc2)ncc1C(N)=O` (stereo unspecified), the cytotoxicity at 10 µM falls from -7.46% to -19.1%.

Compared with `CCn1c(C2CCCN(C(=O)C(C)(C)OC)C2)nn(CCN(C)C)c1=O` (stereo unspecified), `CN(C)C[C@@H]1CN(C(=O)CCC2CCCC2)C[C@@H]1CO` is lower in cytotoxicity at 10 µM: -1.94% for the first, -2.94% for the second.

First: c1ccc(CN2CCOC3CNCC[C@H]32)cc1 (stereo partly specified)
Second: CCn1ncc2c1C(COCC1CC1)N(Cc1cnn(C)c1)CC2 (stereo unspecified)
The cytotoxicity at 10 µM of the first is lower: 6.31% for the first, 8.98% for the second.

Compared with `CCOc1c(F)cccc1C(=O)N(C)CCc1ccccn1`, `CC(C)COCCC(=O)Nc1ccc2oc(=O)n(CCN(C)C)c2c1` is lower in cytotoxicity at 10 µM: 18.6% for the first, -7.59% for the second.

First: NC(=O)c1ccc(-c2nc3c(c(=O)[nH]2)CCNC3)cc1
Second: CCc1nnc2n1CCN(C(=O)c1cc(Cl)c[nH]1)C2
The cytotoxicity at 10 µM of the first is higher: 1.37% for the first, -6.1% for the second.
